Assay results reported in ChEMBL document CHEMBL1125757, “Design of potent protein kinase inhibitors using the bisubstrate approach” (J Med Chem, 1991).
Where a SMILES comes first, the peptide text is derived from it. The star is where a group is joined. X1 = CN(C)c1ccc(S(=O)(=O)*)c2ccccc12

Columns and labels:
Type in all cases: protein assay
Protein kinase C (PKC) [1] = assay: Inhibition of protein kinase C (PKC)
How it was run: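 Reaction mix: protein kinase C (0.5 μg), histone IIIS 60 μg/mL, MgCl2 5 mM, CaCl2 0.5 mM, phosphatidylserine 50 μg/mL, diolein 5 μg/mL, [γ-³²P]ATP 10 μM, Tris/HCl pH 7.5, inhibitor at various concentrations. 30 °C for 7 min, stopped with TCA/BSA, precipitated twice, scintillation counting.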

[2] = target: T1, cAMP-dependent protein kinase (PKA) (Homo sapiens, UniProt P22694+P17612+P22612); assay: Inhibition of cAMP-dependent protein kinase (PKA).
How it was run: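 Protein kinase A (1 μg) with histone IIA 60 μg/mL, MgCl2 5 mM and [γ-³²P]ATP 10 μM (2000-4000 cpm/pmol) in Tris/HCl pH 7.0, inhibitor at various concentrations. 30 °C for 7 min, stopped with 12% TCA plus BSA carrier, reprecipitated, histone ³²P counted by scintillation.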

[3] = target: T1, cAMP-dependent protein kinase (PKA); assay: Displacement of ATP from protein kinase A (PKA)
How it was run: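 ATP-competition kinetics: Lineweaver-Burk plots at several inhibitor concentrations, with Ki taken from a secondary plot of apparent Km versus inhibitor concentration. Radiometric [γ-³²P]ATP phosphorylation assay in Tris/HCl pH 7.0 with MgCl2 5 mM and protein kinase A 1 μg, 30 °C, stopped with trichloroacetic acid. Run in triplicate.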

Protein kinase C (PKC) [4] = assay: Displacement of ATP from protein kinase C (PKC)
How it was run: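 ATP-competition kinetics: Lineweaver-Burk plots at several inhibitor concentrations, with Ki taken from a secondary plot of apparent Km versus inhibitor concentration. Radiometric [γ-³²P]ATP assay in Tris/HCl pH 7.5 with MgCl2 5 mM, CaCl2 0.5 mM, phosphatidylserine 50 μg/mL, diolein 5 μg/mL and protein kinase C 0.5 μg. Run in triplicate.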

IC50 (Protein kinase C (PKC) [1]) [µM] | IC50 [2] [µM] | Ki [3] [µM] | Ki (Protein kinase C (PKC) [4]) [µM] | Compound
7 | 2 | – | – | NCCNS(=O)(=O)c1cccc2cnccc12
20 | 2 | – | – | COC(=O)CCNCCNS(=O)(=O)c1cccc2cnccc12
12 | 6 | – | – | O=S(=O)(c1cccc2cnccc12)N1CCNCC1

Further lines, the compound ahead of its results:

Compound | IC50 (Protein kinase C (PKC) [1]) [µM] | IC50 [2] [µM] | Ki [3] [µM] | Ki (Protein kinase C (PKC) [4]) [µM]
N=C(N)NCCC[C@H](NC(=O)[C@H](CCCNC(=N)N)NC(=O)[C@H](CCCNC(=N)N)NC(=O)[C@H](CCCNC(=N)N)NC(=O)[C@H](CCCNC(=N)N)NC(=O)[C@H](CCCNC(=N)N)NC(=O)[C@H](CO)NC(=O)CCNCCNS(=O)(=O)c1cccc2cnccc12)C(=O)O | 0.3 | 0.003 | 0.004 | 0.1
CC1CNCCN1S(=O)(=O)c1cccc2cnccc12.Cl.Cl (centres undefined) | 6 | – | – | 6
C[C@H](NC(=O)[C@H](C)NS(=O)(=O)c1ccc(N(C)C)c2ccccc12)C(=O)N[C@@H](C)C(=O)N[C@@H](CCCN=C(N)N)C(=O)N[C@@H](CCCN=C(N)N)C(=O)N[C@@H](CCCN=C(N)N)C(=O)N[C@@H](CCCN=C(N)N)C(=O)O (X1-AAARRRR-OH) | > 75 | > 75 | – | –
